Compound activity: PubChem BioAssay, SRMLSC
An excerpt weighted towards active compounds, which were near 6.3% of everything screened.
PostGolgi yeast = growth inhibition of a yeast mutant, post-Golgi transport screen | post-Golgi transport phenotypic cell assay | inhibition, % at 10 µM | actives 0.9% (n = 98,000);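 also: yeast cells grown in 1536-well plates; yeast grown about 18 h at 30C before absorbance read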
Ecoli tolC = blocks growth of E. coli BW25113 tolC mutant; OD615; growth inhibition, % at 10 µM (by protocol); actives 2.2% (n = 65,000);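 active = growth inhibition at or above a cutoff equal to the mean over every tested compound plus 3 SD, cut at about 60% in these data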;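 also: growth measured after 20 h incubation at 37 °C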
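Test system: E. coli BW25113 ΔtolC::kan bacteria | Medium: Kanamycin-containing LB broth (50 µg/mL) | Dosing: One dose of 10 µM final | Times: 20 h incubation with compound, 37 °C | Detection: Optical density read at 615 nm | Read-out basis: Percent growth inhibition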
PostGolgi ctrl = growth of the yeast control strain, post-Golgi counter-screen | efflux-deficient yeast background strain, growth absorbance A615, 16 h | inhibition, % at 10 µM | actives 5% (n = 98,000)
Ecoli WT expand = E. coli BW25113 growth inhibition, expanded screen. actives 0.15% (n = 98,000). growth inhibition, % at 100 µM. OD600 absorbance. AID 710;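 active = growth inhibition above about 50% at one test dose, limit read from the data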;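 also: growth measured after 20 h incubation at 37 °C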
* = called active by the depositor; · = no result shown. Rule as the data show it, unless noted: active = inhibition above about 30%; inactive = the rest.

SMILES	PostGolgi yeast	Ecoli tolC	PostGolgi ctrl	Ecoli WT expand
CCN(CC)S(=O)(=O)c1cccc(NC(=O)C(=O)c2c(-c3ccccc3)cc3ccccn23)c1	-3	·	72*	-16
CCC(=O)Nc1ccc(N2CCN(C(=O)c3ccccc3C)CC2)cc1	4	-22	6	0
CS(=O)(=O)n1nc(-c2ccc(Cl)cc2)nc1SCc1ccccc1	-1	·	5	-9
COC(=O)c1ccccc1NC(=O)c1ccco1	-9	16	8	4
O=C1c2ccccc2C(=O)c2c(NCc3cccnc3)cccc21	-2	·	34*	1
O=C(Nc1ccc(Cl)cc1)N1CCN(c2ccc3nnc(-c4ccc(F)cc4)n3n2)CC1	-1	0	7	2
COc1ccc(-c2cn3cc(Cl)ccc3n2)cc1OC	6	18	8	-5
O=C(CCl)c1ccc(Cc2ncc(C(F)(F)F)cc2Cl)s1	86*	·	28	25
CCN(CC)C(=O)CNC(=O)Cc1ccc(Cl)cc1	-4	·	-1	9
O=c1c2ccccc2nc(SCc2nc(-c3ccccc3)no2)n1-c1ccc(F)cc1	1	-6	11	-19
CCN(CC)c1nc2ccccc2nc1C(C#N)C(=O)NCCCOC (stereo unspecified)	9	25	26	1
COc1ccc(NC(=O)CN(C)S(=O)(=O)c2ccc3c(c2)CCC(=O)N3)c(OC)c1	-12	·	-4	-10
Cn1nc(-c2ccc(Cl)cc2)c2cc(C(=O)N3CCN(c4ccccn4)CC3)sc21	-5	20	52*	-11
CCN(C(=O)c1cnc(N2CCN(c3ncccn3)CC2)c2ccccc12)c1cccc(Cl)c1	2	22	13	-11
COc1ccc(N2C(=O)C3CCCN3C2c2ccc(C)o2)cc1Cl (stereo unspecified)	-4	-6	15	5
O=C(CSc1nccn1Cc1ccccc1)NCc1ccccc1	8	·	3	-11
Cc1ccc(-c2noc(CCCN3C(=O)c4ccccc4C3=O)n2)cc1	9	·	31*	-1
CCn1c(SCC(=O)Nc2nc(-c3ccccc3)cs2)nnc1-c1ccccc1	9	33	58*	-19
c1ccc(-c2nnc(-c3ccccn3)nc2NC2CCCCC2)cc1	40*	·	87*	100*
CCCC/C(C)=N/NC(=O)C(=O)NCCc1ccccc1	5	·	18	-8
CC(C)c1ccc(OCC(O)CN2CCN(c3ccccc3)CC2)cc1 (stereo unspecified)	51*	54	63*	0
O=C1c2cccc3c([N+](=O)[O-])ccc(c23)C(=O)N1c1ccccn1	18	·	19	4
O=C(OCn1ncc(Cl)c(Cl)c1=O)c1cccc(C(F)(F)F)c1	106*	·	42*	19
O=C(Nc1nc(-c2cccs2)cs1)c1ccc(Cl)cc1	-5	·	8	-12
CC(SC1=NCCS1)C(=O)Nc1nnc(-c2ccc(Cl)cc2)s1 (stereo unspecified)	10	·	0	1
SMILES	PostGolgi yeast	Ecoli tolC	PostGolgi ctrl	Ecoli WT expand
O=C(NCCN1CCN(c2ccccc2)CC1)c1cccn2c(=O)c3cc(Cl)ccc3nc12	7	14	68*	3
Cc1c(C)c2cc(Cl)c(O)c(CN3CCN(C)CC3)c2oc1=O	36*	19	5	2
Cc1ccc(-c2cc(-c3ccccc3[N+](=O)[O-])[nH]n2)c(O)c1	-2	·	41*	26
COc1ccc(OC)c(-c2cc(C(=O)N3CCN(c4ccccc4)CC3)no2)c1	-8	10	33*	-19
O=C1c2cccc3c([N+](=O)[O-])ccc(c23)C(=O)N1c1ccc(Cl)cn1	68*	·	19	16
CCOC(=O)C1CCN(C(=O)c2cccc(C(=O)N3CCC(C(=O)OCC)CC3)c2)CC1	-2	-16	6	2
O=C(CC1SC(=O)N(Cc2cccc3ccccc23)C1=O)Nc1nccs1 (stereo unspecified)	-24	·	33*	-14
Cc1ccc(OCC(=O)N/N=C\c2c(C)n(C)c3ccccc23)c([N+](=O)[O-])c1	-1	·	54*	-6
CCCCCSc1nnc(-c2cc(Br)ccc2N)c(=O)[nH]1	1	100*	11	5
CCCn1c(SCC(=O)Nc2ccccc2Oc2ccccc2)n[nH]c1=O	-8	·	0	4
CC1=C(C(=O)Nc2ccccc2)C(c2ccc(C)cc2)N=C(Nc2nc3ccccc3o2)N1 (stereo unspecified)	13	·	12	0
O=C(Nc1ccccc1)c1ccc2c(c1)OCCO2	1	·	2	13
Cc1occc1C(=O)n1cnc2ccccc21	20	-4	-1	10
O=C1CC(O)(C(F)F)Oc2ccc3ccccc3c21 (stereo unspecified)	-10	34	11	15
O=C(COc1ccccc1)Nc1nnc(-c2ccc3c(c2)CCCC3)o1	-14	·	31*	-6
COc1ccc(OC)c(CCNC(=O)CS(=O)(=O)Cc2nc(-c3ccccc3C)oc2C)c1	6	45	37*	-4
O=C(Nc1cccc(F)c1)C1CCN(C(=O)c2ccccc2Cl)CC1	8	·	0	2
Cc1cc2cc(CN(CCN3CCOCC3)C(=O)Nc3ccccc3F)c(=O)[nH]c2cc1C	18	19	0	3
c1ccc(-c2nnc3sc(-c4csc5c4CCCC5)nn23)cc1	13	22	75*	2
CCOc1ccc(C2C=C(c3ccc(C)cc3)Nc3nnnn32)cc1 (stereo unspecified)	8	-1	2	-5
CN(C)c1nc(OCCOC(=O)Nc2ccc(Cl)cc2Cl)nc(N(C)C)n1	4	-1	34*	-1
Cc1cccc(NS(=O)(=O)c2cccc3nsnc23)c1	-15	·	3	7
CC(C)(C)c1[nH]nc2c1C(c1cccnc1)C(C#N)=C(N)O2 (stereo unspecified)	5	3	-6	12
Cc1ccc(C)c(N2CCN(C(=O)C3CCN(c4nc(C)cc(C)n4)CC3)CC2)c1	6	29	46*	-21
Cc1ccc(OCC(=O)N2CCN(C(=O)CCC3CCCC3)CC2)cc1	0	0	0	10
SMILES	PostGolgi yeast	Ecoli tolC	PostGolgi ctrl	Ecoli WT expand
CC(=O)Nc1ccc(N2CCCCC2)c(C(=O)Nc2cccc(C)c2)c1	-17	·	31*	3
C/C(CC1CC(COCCC(C)C)OC1=O)=N\NC(N)=S (stereo unspecified)	-6	·	14	3
Cc1cc(C)nc(N2CCN(c3nnnn3-c3ccccc3)CC2)n1	-8	-20	5	-5
CCc1ccc(S(=O)(=O)NCCc2csc(-c3cccnc3)n2)s1	5	·	4	1
O=C(Nc1nnc(-c2ccc3c(c2)CCCC3)o1)c1ccccc1	100*	·	11	25
COc1ccc(-n2c(C)c(C(C)=O)c3cc(O)ccc32)cc1	-1	5	32*	-16
CCSc1nnc(NC(=O)c2nn(C(C)C)c(=O)c3ccccc23)s1	7	38	30*	-4
Cc1ccc(C)c(N(CC(=O)NCc2ccc3c(c2)OCO3)C(=O)CCC(=O)Nc2ccccn2)c1	-1	7	30*	-7
O=C(Nc1cc(Cl)ccc1O)C1CCCO1 (stereo unspecified)	-2	-12	38*	8
N#CC1=C(SCC(=O)Nc2cccc3cccnc23)NC(=O)C(C#N)C12CCCCC2 (stereo unspecified)	-7	60	4	-3
